Columns and labels:
[1] = test system: BJ; test: Cytotoxicity against human BJ cells assessed as reduction in cell viability after 3 days by CellTiter-Glo assay; assay type: cell-based
[2] = test system: HepG2; test: Cytotoxicity against human HepG2 cells assessed as reduction in cell viability after 3 days by CellTiter-Glo assay; assay type: cell-based
[3] = test system: HEK293; test: Cytotoxicity against HEK293 cells assessed as reduction in cell viability after 3 days by CellTiter-Glo assay; assay type: cell-based, Homo sapiens
[4] = biological target: T1, Bromodomain-containing protein 2 (Homo sapiens, UniProt P25440); test: Binding affinity to His-tagged BRD2 bromodomain 2 (unknown origin) by SPR assay
Summary of the method: (§1)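 SPR at 15 °C: poly-His BRD2 bromodomain constructs capture-coupled (Ni2+/NTA plus EDC/NHS amine coupling) to ~450–530 RU, with a reference channel. Compounds run as 3-fold series from 2 μM, in duplicate, at 150 μL/min.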
Target sequence in this assay (P25440 whole entry): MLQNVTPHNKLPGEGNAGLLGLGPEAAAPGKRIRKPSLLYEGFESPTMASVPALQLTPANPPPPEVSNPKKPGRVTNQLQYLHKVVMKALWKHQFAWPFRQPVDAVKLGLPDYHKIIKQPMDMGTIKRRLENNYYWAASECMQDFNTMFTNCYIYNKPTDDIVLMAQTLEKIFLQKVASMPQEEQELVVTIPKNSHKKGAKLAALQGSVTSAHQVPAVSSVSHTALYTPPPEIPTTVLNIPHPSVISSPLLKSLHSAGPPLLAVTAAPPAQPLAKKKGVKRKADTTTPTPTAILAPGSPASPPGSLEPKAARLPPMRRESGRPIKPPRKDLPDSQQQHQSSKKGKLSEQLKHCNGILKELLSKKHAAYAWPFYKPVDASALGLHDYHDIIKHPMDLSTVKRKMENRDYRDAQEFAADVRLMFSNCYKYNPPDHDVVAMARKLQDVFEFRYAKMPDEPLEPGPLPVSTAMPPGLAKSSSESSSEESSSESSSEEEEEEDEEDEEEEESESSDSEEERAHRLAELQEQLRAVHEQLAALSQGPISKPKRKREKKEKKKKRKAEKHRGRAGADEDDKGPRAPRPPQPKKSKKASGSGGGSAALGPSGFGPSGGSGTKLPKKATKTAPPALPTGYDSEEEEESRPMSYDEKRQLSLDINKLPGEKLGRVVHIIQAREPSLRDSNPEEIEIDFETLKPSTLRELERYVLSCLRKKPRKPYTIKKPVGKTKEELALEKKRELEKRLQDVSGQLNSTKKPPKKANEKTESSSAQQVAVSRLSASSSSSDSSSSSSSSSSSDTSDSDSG

[5] = species on record: Homo sapiens; test: Selectivity index, ratio of Kd for BRD2 bromodomain 1 (74 to 194 residues) (unknown origin to Kd for BRD2 bromodomain 2 (348 to 455 residues) (unknown origin)
[6] = biological target: T1, Bromodomain-containing protein 2; test: Binding affinity to His-tagged BRD2 bromodomain 1 (unknown origin) by SPR assay; assay type: single protein; summary of the method: as §1
Target sequence in this assay (P25440 whole entry): as above

[7] = species on record: Homo sapiens; test: Selectivity index, ratio of Kd for His-tagged BRD2 bromodomain 1 (unknown origin) to Kd for His-tagged BRD2 bromodomain 2 (unknown origin); summary of the method: as §1
[8] = biological target: T1, Bromodomain-containing protein 2
Target sequence in this assay (P25440 whole entry): as above

[9] = biological target: T1, Bromodomain-containing protein 2; test: Inhibition of recombinant human BRD2 bromodomain 1 (49 to 170 residues) using biotin labeled peptide substrate preincubated for 15 mins followed by substrate addition measured after 1 hr by TR-FRET assay; assay type: single protein
Target sequence in this assay (P25440 whole entry): as above

[10] = biological target: T1, Bromodomain-containing protein 2; test: Binding affinity to BRD2 bromodomain 1 (74 to 194 residues) (unknown origin) by ITC
Target sequence in this assay (P25440 whole entry): as above

[11] = biological target: T1, Bromodomain-containing protein 2; test: Inhibition of BRD2 in human HD-MB03 cells assessed as reduction in c-Myc protein expression after 72 hrs by Hoechst 33342 staining based immunofluorescence assay; assay type: cell-based
Summary of the method: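 HD-MB03 cells (3000/well, supplemented neurobasal medium) treated 24 h after plating with compound at 2 nM–40 μM final for 72 h. Imaged at 10x; nuclear masks from Hoechst used to quantify MYC per nucleus.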
Target sequence in this assay (P25440 whole entry, looked up): as the sequence (P25440 whole entry) above

[12] = Cytotoxicity against human HD-MB03 cells assessed as reduction in cell viability after 5 days by CellTiter-Glo assay; conditions: HD-MB03, 120 h
[13] = Cytotoxicity against human NALM16 cells assessed as reduction in cell viability after 5 days by CellTiter-Glo assay; conditions: NALM16, 120 h
[14] = test system: LOUCY; test: Cytotoxicity against human Loucy cells assessed as reduction in cell viability after 5 days by CellTiter-Glo assay; conditions: 120 h

Row | Structure (SMILES) | EC50 [1] | EC50 [2] | EC50 [3] | Kd [4] | Selectivity Index [5] | Kd [6] | Selectivity Index [7] | IC50 [8] | IC50 [9] | Kd [10] | inhibition [11] | EC50 [12] | EC50 [13] | EC50 [14]
1 | CCNC(=O)C[C@@H]1N=C(c2ccc(Cl)cc2)c2cc(OC)ccc2-n2c(C)nnc21 [MOLIBRESIB] | Non-Toxic | Non-Toxic | Non-Toxic | – | – | – | – | – | – | – | – | – | – | –
2 | CC(=O)N1c2ccc(-c3cc[nH]c3)cc2[C@H](NC(=O)OC(C)C)C[C@@H]1C | – | – | – | 77 nM | 4.6 | 104 nM | 1.4 | 410 nM | 2480 nM | – | – | – | – | –
3 | CC(=O)N1c2ccc(-c3cccs3)cc2[C@H](NC(=O)OC(C)C)C[C@@H]1C | – | – | – | – | 2.9 | 66 nM | 1.1 | 830 nM | 1770 nM | 61.3 nM | – | – | – | –
4 | CC(=O)N1c2ccc(-c3ccco3)cc2[C@H](NC(=O)OC(C)C)C[C@@H]1C | Non-Toxic | Non-Toxic | Non-Toxic | – | – | – | – | – | – | – | Dose-dependent effect | – | – | –
5 | CC(=O)N1c2ccc(-c3ccoc3)cc2[C@H](NC(=O)OC(C)C)C[C@@H]1C | – | – | – | 148 nM | 0.5 | 245 nM | 1.7 | 1910 nM | 5800 nM | – | – | – | – | –
6 | CC(=O)N1c2ccc(-c3ccsc3)cc2[C@H](NC(=O)OC(C)C)C[C@@H]1C | – | – | – | – | 4.2 | 105 nM | 1.5 | 1080 nM | 5210 nM | 71.7 nM | – | – | – | –
7 | COc1cc(OC)c2c(=O)[nH]c(-c3cc(C)c(OCCO)c(C)c3)nc2c1 [APABETALONE] | Non-Toxic | Non-Toxic | Non-Toxic | – | – | – | – | – | – | – | – | – | – | –
8 | CC(=O)N1c2ccc(-c3ccc(C(=O)O)cc3)cc2[C@H](Nc2ccc(Cl)cc2)C[C@@H]1C | Non-Toxic | Non-Toxic | – | – | – | – | – | 30 nM | 720 nM | – | – | 200 nM | 310 nM | 700 nM
9 | CC(=O)N1c2ccc(-c3ccc[nH]3)cc2[C@H](NC(=O)OC(C)C)C[C@@H]1C | – | – | – | 74 nM | 3.7 | 99 nM | 1.3 | 1400 nM | 1400 nM | – | – | – | – | –
10 | Cc1sc2c(c1C)C(c1ccc(Cl)cc1)=N[C@@H](CC(=O)OC(C)(C)C)c1nnc(C)n1-2 | Non-Toxic | Non-Toxic | Non-Toxic | – | – | – | – | – | – | – | – | – | – | –
